Test results: ChEMBL document CHEMBL4368914, “Tricyclic Indazoles-A Novel Class of Selective Estrogen Receptor Degrader Antagonists” (J Med Chem, 2019)

What was measured:
Estrogen receptor [1] = biological target: T1, Estrogen receptor (Homo sapiens, UniProt P03372); assay: Binding affinity to recombinant human GST-tagged ERalpha LBD expressed in baculovirus-infected insect cells by lantha screen assay
T1 sequence (P03372 whole entry): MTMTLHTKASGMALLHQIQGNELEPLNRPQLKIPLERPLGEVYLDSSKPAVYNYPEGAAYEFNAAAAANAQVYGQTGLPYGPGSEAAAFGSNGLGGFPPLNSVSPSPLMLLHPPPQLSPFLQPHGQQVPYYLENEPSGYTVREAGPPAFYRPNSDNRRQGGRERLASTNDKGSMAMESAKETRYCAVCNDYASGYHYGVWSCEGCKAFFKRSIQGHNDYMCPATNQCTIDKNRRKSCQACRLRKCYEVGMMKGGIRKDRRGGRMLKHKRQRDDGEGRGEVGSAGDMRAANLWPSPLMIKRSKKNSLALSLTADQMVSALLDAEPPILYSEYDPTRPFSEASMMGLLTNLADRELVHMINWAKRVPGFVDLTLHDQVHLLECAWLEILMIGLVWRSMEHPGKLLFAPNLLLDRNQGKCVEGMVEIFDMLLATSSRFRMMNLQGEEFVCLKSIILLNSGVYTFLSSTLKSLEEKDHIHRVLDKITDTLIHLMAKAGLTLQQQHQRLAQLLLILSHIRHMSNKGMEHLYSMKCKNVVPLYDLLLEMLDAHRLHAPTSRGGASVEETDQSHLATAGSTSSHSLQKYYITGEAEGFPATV

Estrogen receptor [2] = biological target: T1, Estrogen receptor; assay: Induction of ERalpha degradation in human MCF7 cells after 18 to 24 hrs by in multiplexed cell assay; format: cell-based
Procedure, shortened: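 MCF-7 cells were kept at 37 °C, 5% CO₂ in phenol red-free RPMI1640 with 5% charcoal-stripped FCS and 2 mmol/L glutamine. Compounds came from 10 mmol/L DMSO stocks.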

[3] = Lipophilicity, log D of the compound at pH 7.4 by shake flask method; format: physicochemical; conditions: buffer
Procedure, shortened: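 Shake-flask measurement of logD at pH 7.4.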

[4] = Fraction unbound in 10% human plasma by equilibrium dialysis; format: ADME, cell-free; conditions: 10% plasma
Procedure, shortened: (§1)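 Equilibrium dialysis from DMSO stock in 10% plasma, either Alderley Park Han Wistar rat plasma or human plasma.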

[5] = Intrinsic clearance in rat hepatocytes assessed per million cells; format: ADME, cell-based, Hepatocyte; conditions: read-out: CLH
Procedure, shortened: (§2)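 Rate of metabolism (µl/min/10⁶ cells) measured from DMSO stock in isolated hepatocytes diluted to 1x10⁶ cells/mL.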

[6] = Intrinsic clearance in human hepatocytes assessed per million cells; format: ADME, cell-based, Hepatocyte; conditions: read-out: CLH; procedure, shortened: as §2
[7] = Fraction unbound in Alderley Park Han Wistar rat plasma by equilibrium dialysis; format: ADME, cell-free; procedure, shortened: as §1
[8] = Glutathione reactivity in human liver microsomes assessed as GSH trapping ratio of compound to clozapine; format: ADME, Microsome
Procedure, shortened: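 Glutathione trapping in human liver microsomes, expressed as a ratio to clozapine.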

| SMILES | IC50 (Estrogen receptor [1]) | IC50 (Estrogen receptor [2]) | logD [3] | fraction unbound [4] | hepatocyte CLint [5] | hepatocyte CLint [6] | fraction unbound [7] | Ratio [8] |
| --- | --- | --- | --- | --- | --- | --- | --- | --- |
| COc1cc(/C=C/C(=O)O)ccc1[C@]1(C)c2ccc3[nH]ncc3c2C[C@@H](C)N1CC(C)(C)F | 3.98 nM | 2.51 nM | 1.9 | 0.077 | 10 µL/min/1e6 cells | 4 µL/min/1e6 cells |  |  |
| CC(C)CN1CCc2cc(O)ccc2[C@H]1c1ccc(/C=C/C(=O)O)cc1 |  |  |  |  |  |  | 0.037 |  |
| CC(C)CN1CCc2cccc3[nH]cc(c23)C1c1ccc(/C=C/C(=O)O)cc1 (stereo not drawn) | 39800 nM | > 10000 nM | 1 | 0.11 | 10 µL/min/1e6 cells |  |  |  |
| C[C@@H]1Cc2c(ccc3[nH]ncc23)[C@@](C)(c2c(F)cc(/C=C/C(=O)O)cc2F)N1CC(C)(C)F | 0.398 nM | 0.631 nM | 2.9 | 0.0033 | 12 µL/min/1e6 cells | 10 µL/min/1e6 cells | 0.0023 | < 0.04 |
| COc1c([C@@H]2c3ccc4[nH]ncc4c3C[C@@H](C)N2CC(C)(F)F)ccc(/C=C/C(=O)O)c1F | 1.26 nM | 6.31 nM | 2.6 | 0.0082 | 17 µL/min/1e6 cells | 7 µL/min/1e6 cells |  |  |

Other lines, results leading:

| IC50 (Estrogen receptor [1]) | IC50 (Estrogen receptor [2]) | logD [3] | fraction unbound [4] | hepatocyte CLint [5] | hepatocyte CLint [6] | fraction unbound [7] | Ratio [8] | SMILES |
| --- | --- | --- | --- | --- | --- | --- | --- | --- |
| 316 nM | 63.1 nM | 1.7 | 0.033 | 20 µL/min/1e6 cells | 8 µL/min/1e6 cells | 0.068 |  | CC(C)CN1CCc2c(ccc3[nH]ccc23)C1c1ccc(/C=C/C(=O)O)cc1 (stereo not drawn) |
| 20 nM | 1.58 nM | 2 | 0.036 | 6 µL/min/1e6 cells | 93 µL/min/1e6 cells | 0.066 | < 0.04 | CC(C)CN1[C@H](c2ccc(/C=C/C(=O)O)cc2)c2ccc3[nH]ncc3c2CC1(C)C |
| 10 nM | 0.631 nM |  | 0.022 | 7 µL/min/1e6 cells | 30 µL/min/1e6 cells | 0.034 | < 0.04 | CC(C)CN1[C@H](c2ccc(/C=C/C(=O)O)cc2)c2ccc3[nH]ncc3c2C[C@H]1C |
